Paper PMC8592288 (Bioorganic chemistry, 2021)

Legend:
RAW264.7 = test: Griess assay, NO in IFNγ/LPS-activated RAW264.7 macrophages; format: cell-based, mouse; conditions: INFγ/LPS activated RAW264.7; 1,25(OH)2D3 20 nM, CTA 5 and 20 μM; 24-hour treatment
IL-1β [1] = test: HTRF IL1β cytokine assay, supernatant of activated RAW264.7 macrophages; format: cell-based, mouse; conditions: INFγ/LPS activated RAW264.7; 1,25(OH)2D3 20 nM, CTA 20 μM
hFXR = hFXR (Homo sapiens, UniProt Q96RI1); test: FXR transcription assay, BSEP-luciferase in HeLa cells; format: cell-based; conditions: 24 h
Sequence of hFXR (Q96RI1 whole entry): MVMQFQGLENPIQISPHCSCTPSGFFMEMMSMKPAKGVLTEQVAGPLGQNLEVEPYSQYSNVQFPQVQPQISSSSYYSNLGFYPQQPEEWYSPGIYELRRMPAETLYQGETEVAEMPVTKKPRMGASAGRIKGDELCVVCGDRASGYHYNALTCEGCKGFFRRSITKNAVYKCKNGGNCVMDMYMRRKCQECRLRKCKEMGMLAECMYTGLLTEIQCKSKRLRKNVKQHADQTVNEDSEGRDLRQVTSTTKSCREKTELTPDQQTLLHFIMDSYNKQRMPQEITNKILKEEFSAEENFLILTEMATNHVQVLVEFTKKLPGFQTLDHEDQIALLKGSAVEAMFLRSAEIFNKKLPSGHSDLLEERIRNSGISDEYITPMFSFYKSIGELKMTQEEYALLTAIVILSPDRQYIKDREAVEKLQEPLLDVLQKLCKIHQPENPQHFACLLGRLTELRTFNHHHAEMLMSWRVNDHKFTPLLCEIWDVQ
Sequence of hFXR (P19793 whole entry partner): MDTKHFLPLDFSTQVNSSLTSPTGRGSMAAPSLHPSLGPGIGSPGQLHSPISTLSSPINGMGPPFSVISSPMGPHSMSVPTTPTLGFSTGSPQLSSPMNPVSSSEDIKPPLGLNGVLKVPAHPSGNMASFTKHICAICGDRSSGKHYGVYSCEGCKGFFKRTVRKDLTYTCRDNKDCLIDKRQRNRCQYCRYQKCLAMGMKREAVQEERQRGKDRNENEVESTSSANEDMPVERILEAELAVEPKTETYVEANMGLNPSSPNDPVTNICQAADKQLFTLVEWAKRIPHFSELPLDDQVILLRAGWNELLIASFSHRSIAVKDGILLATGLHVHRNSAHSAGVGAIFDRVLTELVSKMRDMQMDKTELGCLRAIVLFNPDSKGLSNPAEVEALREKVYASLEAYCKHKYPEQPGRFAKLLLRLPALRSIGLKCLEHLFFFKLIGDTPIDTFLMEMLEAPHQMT
Method in brief: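 HeLa cells grown in DMEM high glucose with 10% FCS, seeded at 8000 cells/well 24 h before transfection, then switched to 0.5% charcoal-stripped FCS. Calcium phosphate co-transfection with pcDNA3-hFXR, pSG5-hRXR, a BSEP promoter-luciferase (pGL3basic) reporter and pRL-SV40. Test compound added in 0.1% DMSO in phenol red-free medium for 24 h. Dual-Glo luciferase read-out. Controls: 0.1% DMSO and 1 μM GW4064. Triplicates, four independent repeats.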

LXR β = LXR β (Homo sapiens, UniProt P55055); test: Gal4 hybrid reporter transcription assay in HEK293T cells; format: cell-based; conditions: 1 μM CTA, 16 h
Sequence of LXR β (P55055 222-460 limits assumed): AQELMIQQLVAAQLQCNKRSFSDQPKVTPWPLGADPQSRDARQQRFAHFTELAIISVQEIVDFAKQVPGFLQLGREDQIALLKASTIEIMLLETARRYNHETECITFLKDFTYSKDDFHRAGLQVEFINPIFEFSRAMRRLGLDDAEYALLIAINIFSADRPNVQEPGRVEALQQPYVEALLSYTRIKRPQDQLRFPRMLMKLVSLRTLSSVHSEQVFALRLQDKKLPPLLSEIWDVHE
Method in brief: (§1)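 HEK293T cells transfected using Lipofectamine LTX with pFR-Luc, pRL-SV40 and pFA-CMV plasmids encoding Gal4 fusions of the human receptor LBDs. Cells then held 16 h in OptiMEM with penicillin/streptomycin, 1 μM test compound and 0.1% DMSO. Dual-Glo luciferase read-out. Controls: 0.1% DMSO, and 1 μM TO901317 or 1 μM tretinoin as reference agonists. Duplicates, four independent repeats.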

VDR [2] = biological target: T1, VDR (Homo sapiens, UniProt P11473); test: VDR transcription assay in the presence of 100 nM 1,25; format: cell-based
T1 sequence (P11473 1-427): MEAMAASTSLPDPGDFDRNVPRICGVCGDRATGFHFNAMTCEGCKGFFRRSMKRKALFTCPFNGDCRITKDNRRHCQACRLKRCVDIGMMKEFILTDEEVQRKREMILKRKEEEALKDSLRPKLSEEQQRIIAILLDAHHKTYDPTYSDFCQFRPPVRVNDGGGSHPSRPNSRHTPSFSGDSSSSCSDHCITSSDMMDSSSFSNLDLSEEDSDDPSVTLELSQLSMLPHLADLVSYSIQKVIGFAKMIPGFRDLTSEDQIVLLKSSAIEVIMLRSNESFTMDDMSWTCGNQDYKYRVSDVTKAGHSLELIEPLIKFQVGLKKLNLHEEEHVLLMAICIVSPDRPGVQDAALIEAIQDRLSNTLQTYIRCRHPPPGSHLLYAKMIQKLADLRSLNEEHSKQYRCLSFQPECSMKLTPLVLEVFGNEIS

CYP24A1 [3] = test: RT-PCR of VDR target gene CYP24A1 in Caco2 cells; format: cell-based, human
iNOS = test: RT-PCR of iNOS in IFNγ/LPS-activated RAW264.7 macrophages; format: cell-based, mouse; conditions: INFγ/LPS activated RAW264.7, CTA 5 and 20 μM
CYP24A1 [4] = conditions: at 7.5 μM; cited from earlier work
IL-1β [5] = test: RT-PCR of IL-1β in IFNγ/LPS-activated RAW264.7 macrophages; format: cell-based, mouse; conditions: INFγ/LPS activated RAW264.7, CTA 5 and 20 μM
[6] = subcutaneous administration; cited from earlier work
GST-CAR-LBD = GST-CAR-LBD (Homo sapiens, UniProt Q14994); test: TR-FRET coactivator binding assay for CAR; format: biochemical; conditions: CTA at 10 or 50 μM
Sequence of GST-CAR-LBD (Q14994 109-352 limits assumed): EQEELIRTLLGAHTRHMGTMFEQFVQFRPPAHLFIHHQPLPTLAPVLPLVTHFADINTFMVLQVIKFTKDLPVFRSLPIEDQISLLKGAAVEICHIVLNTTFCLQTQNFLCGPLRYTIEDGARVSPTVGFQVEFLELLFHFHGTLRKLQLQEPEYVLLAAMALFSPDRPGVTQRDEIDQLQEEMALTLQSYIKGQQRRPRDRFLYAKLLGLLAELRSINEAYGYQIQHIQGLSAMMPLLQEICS

ERβ-LBD = ERβ-LBD (Homo sapiens, UniProt Q92731); test: Fluorescence polarization coactivator binding assay; format: biochemical
Sequence of ERβ-LBD (Q92731 264-498 limits assumed, species assumed): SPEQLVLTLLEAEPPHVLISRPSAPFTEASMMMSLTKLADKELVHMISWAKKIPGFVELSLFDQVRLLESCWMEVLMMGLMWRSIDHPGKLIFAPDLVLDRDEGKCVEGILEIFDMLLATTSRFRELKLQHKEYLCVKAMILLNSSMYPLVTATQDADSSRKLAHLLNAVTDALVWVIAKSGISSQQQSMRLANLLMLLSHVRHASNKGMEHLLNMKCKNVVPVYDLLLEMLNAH
Method in brief: (§2)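 For ERα and ERβ, 1 μM LBD was mixed with 7 nM Texas Red-SRC2–2 coactivator peptide and 100 nM estradiol. After 3 h at room temperature, fluorescence polarization was read at Ex/Em 595/615 nm. Two independent experiments in quadruplicate.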

GST-hPXR-LBD = GST-hPXR-LBD (Homo sapiens, UniProt O75469); test: TR-FRET competition assay for PXR; format: binding; conditions: CTA at 10 or 50 μM
Sequence of GST-hPXR-LBD (O75469 146-433 limits assumed): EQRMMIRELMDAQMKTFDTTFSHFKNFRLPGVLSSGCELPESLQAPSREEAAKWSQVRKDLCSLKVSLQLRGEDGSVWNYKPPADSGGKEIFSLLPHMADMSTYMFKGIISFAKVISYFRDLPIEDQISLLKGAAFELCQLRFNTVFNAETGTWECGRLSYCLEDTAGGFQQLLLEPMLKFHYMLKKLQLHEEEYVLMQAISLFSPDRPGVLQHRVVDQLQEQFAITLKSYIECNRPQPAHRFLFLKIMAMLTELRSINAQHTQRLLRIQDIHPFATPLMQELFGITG
Method in brief: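 TR-FRET competition in pH 7.5 buffer (50 mM Tris, 50 mM KCl, 20 mM MgCl2, 1 mM CHAPS, 0.1 mg/mL BSA, 0.05 mM DTT). Test compound added in DMSO (0.4% final); TO901317 as positive control. After 30 min, excitation 340 nm, ratio 520/490 nm ×10000. n = 8.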

RXRα-LBD = RXRα-LBD (Homo sapiens, UniProt P19793); test: Fluorescence polarization coactivator binding assay; format: biochemical
Sequence of RXRα-LBD (P19793 227-458 limits assumed): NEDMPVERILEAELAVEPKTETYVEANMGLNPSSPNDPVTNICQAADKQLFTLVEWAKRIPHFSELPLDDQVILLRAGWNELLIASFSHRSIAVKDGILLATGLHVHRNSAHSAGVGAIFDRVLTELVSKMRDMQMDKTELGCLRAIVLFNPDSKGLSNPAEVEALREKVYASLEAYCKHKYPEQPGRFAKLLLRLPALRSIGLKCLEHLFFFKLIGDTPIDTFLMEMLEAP
Method in brief: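 RXRα-LBD (1 μM) combined with Texas Red-SRC2–3 peptide (7 nM) and bexarotene (2 μM). Incubated 3 h at room temperature; polarization detected at 595/615 nm. Two independent experiments, each in quadruplicate.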

HEK293 cells = test: Viability assay, CellTiter-Glo; format: cell-based; conditions: HEK293, 18 h exposure
Method in brief: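 HEK293 cells transfected and dosed as in the VDR transcription assay. After 18 h at 37 °C, 5% CO2, CellTiter-Glo luminescence measured (intracellular ATP). Eight measurements per concentration, averaged with SEM. LD50 derived by non-linear regression.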

PPARγ-LBD = PPARγ-LBD (Homo sapiens, UniProt P37231); test: Fluorescence polarization coactivator binding assay; format: biochemical
Sequence of PPARγ-LBD (P37231 238-503 limits assumed, species assumed): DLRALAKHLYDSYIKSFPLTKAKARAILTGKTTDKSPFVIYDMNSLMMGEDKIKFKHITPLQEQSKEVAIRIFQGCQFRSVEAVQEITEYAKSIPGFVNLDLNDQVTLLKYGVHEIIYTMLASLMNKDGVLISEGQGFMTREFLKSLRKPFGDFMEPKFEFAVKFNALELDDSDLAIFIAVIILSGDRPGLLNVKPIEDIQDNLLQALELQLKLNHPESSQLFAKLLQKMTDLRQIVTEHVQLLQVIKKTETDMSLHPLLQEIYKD
Method in brief: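 Mix of PPARγ-LBD (5 μM), Texas Red-labelled DRIP2 coactivator peptide (7 nM) and rosiglitazone (5 μM). Held 3 h at room temperature, then fluorescence polarization read at Ex/Em 595/615 nm. Two independent experiments in quadruplicate.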

LXR α = LXR α (Homo sapiens, UniProt Q13133); test: Gal4 hybrid reporter transcription assay in HEK293T cells; format: cell-based; conditions: 1 μM CTA, 16 h
Sequence of LXR α (Q13133 209-447 limits assumed): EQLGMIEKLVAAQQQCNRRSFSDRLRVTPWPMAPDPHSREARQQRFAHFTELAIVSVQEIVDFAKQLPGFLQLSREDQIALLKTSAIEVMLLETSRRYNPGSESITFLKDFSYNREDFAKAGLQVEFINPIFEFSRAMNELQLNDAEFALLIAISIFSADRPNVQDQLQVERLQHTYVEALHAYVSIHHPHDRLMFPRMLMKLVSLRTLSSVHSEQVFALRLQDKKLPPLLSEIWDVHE
Method in brief: as §1

RAW264.7 cells = test: Cytotoxicity on RAW264.7 cells, CellTiter-Glo; format: cell-based, mouse; conditions: RAW264.7, concentrations up to 100 μM
TRα-LBD = TRα-LBD (Homo sapiens, UniProt P10827); test: Fluorescence polarization coactivator binding assay; format: biochemical
Sequence of TRα-LBD (P10827 148-410 isoform P10827-2 limits assumed): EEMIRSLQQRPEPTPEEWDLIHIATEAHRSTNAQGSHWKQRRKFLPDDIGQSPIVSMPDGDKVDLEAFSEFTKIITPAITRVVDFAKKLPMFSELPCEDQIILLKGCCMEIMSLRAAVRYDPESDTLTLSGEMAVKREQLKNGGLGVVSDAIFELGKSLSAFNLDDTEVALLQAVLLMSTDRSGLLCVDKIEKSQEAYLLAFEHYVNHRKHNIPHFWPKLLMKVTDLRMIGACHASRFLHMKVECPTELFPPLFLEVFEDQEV
Method in brief: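 FP coactivator binding with TRα-LBD (1 μM), Texas Red-labelled SRC2–2 (7 nM) and triiodothyronine (100 nM). Incubated 3 h at room temperature; polarization read at 595/615 nm (Ex/Em). Two independent experiments, quadruplicate wells.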

AR-LBD = AR-LBD (Homo sapiens, UniProt P10275); test: Fluorescence polarization coactivator binding assay; format: biochemical
Sequence of AR-LBD (P10275 669-900 limits assumed): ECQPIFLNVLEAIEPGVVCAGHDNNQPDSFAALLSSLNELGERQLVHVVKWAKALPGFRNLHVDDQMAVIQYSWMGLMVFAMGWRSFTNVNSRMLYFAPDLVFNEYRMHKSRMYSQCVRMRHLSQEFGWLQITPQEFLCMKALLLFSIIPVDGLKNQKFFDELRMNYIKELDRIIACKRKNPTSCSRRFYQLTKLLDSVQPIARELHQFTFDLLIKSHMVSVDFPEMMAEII
Method in brief: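 Coactivator recruitment read by fluorescence polarization. AR-LBD at 5 μM with 7 nM Texas Red-labelled SRC2–3 peptide and 100 nM dihydrotestosterone. Incubated 3 h at room temperature, then read at Ex/Em 595/615 nm. Two independent experiments, each in quadruplicate.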

TRβ-LBD = TRβ-LBD (Homo sapiens, UniProt P10828); test: Fluorescence polarization coactivator binding assay; format: biochemical
Sequence of TRβ-LBD (P10828 217-461 limits assumed): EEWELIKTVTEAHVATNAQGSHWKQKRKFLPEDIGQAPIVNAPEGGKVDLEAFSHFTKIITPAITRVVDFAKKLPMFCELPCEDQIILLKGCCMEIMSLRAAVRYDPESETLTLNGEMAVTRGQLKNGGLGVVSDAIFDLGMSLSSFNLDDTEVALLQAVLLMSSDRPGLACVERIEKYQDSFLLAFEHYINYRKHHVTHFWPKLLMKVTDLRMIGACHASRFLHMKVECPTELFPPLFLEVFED
Method in brief: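 TRβ-LBD used at 0.8 μM, with 7 nM Texas Red-SRC2–2 peptide and 1 μM triiodothyronine. Incubated 3 h at room temperature; fluorescence polarization measured at Ex/Em 595/615 nm. Two independent experiments in quadruplicate.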

[7] = test system: ligand binding domain (LBD) of the VDR; conditions: two-hybrid assay; cited from earlier work
ERα-LBD = ERα-LBD (Homo sapiens, UniProt P03372); test: Fluorescence polarization coactivator binding assay; format: biochemical
Sequence of ERα-LBD (P03372 311-547 limits assumed, species assumed): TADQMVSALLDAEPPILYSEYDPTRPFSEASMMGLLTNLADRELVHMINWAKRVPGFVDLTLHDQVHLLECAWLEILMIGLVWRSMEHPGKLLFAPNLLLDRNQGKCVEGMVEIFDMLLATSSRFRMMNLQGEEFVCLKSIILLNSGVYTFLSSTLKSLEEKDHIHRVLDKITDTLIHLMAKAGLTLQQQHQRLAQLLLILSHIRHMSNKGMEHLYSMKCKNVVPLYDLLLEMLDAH
Method in brief: as §2

RARα = RARα (Homo sapiens, UniProt P10276); test: Gal4 hybrid reporter transcription assay in HEK293T cells; format: cell-based; conditions: 1 μM CTA, 16 h
Sequence of RARα (P10276 183-417 limits assumed): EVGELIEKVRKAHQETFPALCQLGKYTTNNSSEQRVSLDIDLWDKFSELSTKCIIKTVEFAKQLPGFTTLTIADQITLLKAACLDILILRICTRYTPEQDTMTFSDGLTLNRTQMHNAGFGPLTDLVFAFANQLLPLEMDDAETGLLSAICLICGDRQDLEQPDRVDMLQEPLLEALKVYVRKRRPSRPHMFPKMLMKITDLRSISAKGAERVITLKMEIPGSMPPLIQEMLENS
Method in brief: as §1

VDR [8] = biological target: T1, VDR; test: VDR-mediated transcription assay, CYP24A1-luciferase reporter in HEK293 cells; format: cell-based; conditions: HEK293, maximum reached before decrease due to toxicity
Method in brief: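 HEK293 cells grown in DMEM high glucose with NEAA, 10 mM HEPES and 10% FBS. Transfected with VDR-CMV and CYP24A1 promoter-luciferase plasmids (Lipofectamine LTX/PLUS) for 16 h at 37 °C. Cells replated at 400,000 cells/mL onto Matrigel-treated 384-well plates for 4 h. […] Bright-Glo luminescence; n = 8; non-linear regression.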

[9] = biological target: T2, Danio Rerio vitamin D receptor ligand binding domain (Danio rerio, UniProt Q9PTN2 156-453); test: crystal structure
T2 sequence (looked up): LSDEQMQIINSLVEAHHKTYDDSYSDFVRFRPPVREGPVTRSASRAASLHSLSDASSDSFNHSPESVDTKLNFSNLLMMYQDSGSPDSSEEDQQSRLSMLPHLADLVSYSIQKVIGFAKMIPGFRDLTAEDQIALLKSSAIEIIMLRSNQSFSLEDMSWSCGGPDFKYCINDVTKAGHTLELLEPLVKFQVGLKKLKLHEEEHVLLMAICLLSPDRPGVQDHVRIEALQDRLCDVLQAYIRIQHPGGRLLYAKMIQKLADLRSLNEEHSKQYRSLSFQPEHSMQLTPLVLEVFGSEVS

Molecule: C=C1/C(=C\C=C2/CCC[C@]3(C)[C@@H]([C@H](C)CCCC(C)(C)O)CC[C@@H]23)C[C@@H](O)C[C@@H]1O [1,25(OH)2D3, 1α,25-dihydroxyvitamin D3, reference compound]
- production of NO in comparison to vehicle (RAW264.7): reduced the production of NO
- IL-1β protein (HTRF) (IL-1β [1]): Reduced IL-1β protein

Molecule: C=C1/C(=C\C=C2/CCC[C@]3(C)[C@@H]([C@H](C)CC(=O)O)CC[C@@H]23)C[C@@H](O)C[C@@H]1O [CTA, (R)-3-((1R,3aS,7aR,E)-4-((Z)-2-((3S,5R)-3,5-dihydroxy-2-methylenecyclohexylidene)ethylidene)-7a-methyloctahydro-1H-inden-1-yl)butanoic acid]
- activation of farnesoid X receptor (hFXR): not activated
- activation of liver X receptor β (LXR β): not activated
- IC50 (VDR [2]): 72.2 µM
- production of NO in comparison to vehicle (RAW264.7): significant reduction
- IL-1β protein (HTRF) (IL-1β [1]): Reduced IL-1β protein
- expression of CYP24A1 in the presence of 1,25(OH)2D3 (CYP24A1 [3]; Caco2, 18 h, co-treatment with 1,25(OH)2D3): strongly induced
- CYP24A1 upregulation compared to lithocholic acid at 10 μM (CYP24A1 [3]; intestinal cells (Caco2), CTA at 10 μM): 100 fold
- iNOS gene transcription (RT-PCR) (iNOS): reduction of gene transcription was observed
- CYP24A1 upregulation in DU145 cells (CYP24A1 [4]): 9 fold
- IL-1β gene transcription (RT-PCR) (IL-1β [5]): reduction of gene transcription was observed
- antirachitic activity [6]: antirachitic activity
- induction of CAR-coactivator interactions (GST-CAR-LBD): did not bind to PXR or induce CAR-coactivator interactions
- activation of estrogen receptor ERβ (ERβ-LBD): not activated
- binding to PXR (GST-hPXR-LBD): did not bind
- activation of retinoid X receptor (RXRα-LBD): not activated
- LD50 (Cell-titer Glo viability) (HEK293 cells): 96.0 µM
- activation of peroxisome proliferator-activated receptor (PPARγ-LBD): not activated
- activation of liver X receptor α (LXR α): not activated
- cytotoxic effects (luminescence viability assay) (RAW264.7 cells): absence of any cytotoxic effects
- activation of thyroid receptor TRα (TRα-LBD): not activated
- activation of androgen receptor (AR-LBD): not activated
- activation of thyroid receptor TRβ (TRβ-LBD): not activated
- recruitment of SRC-1 to VDR LBD [7]: induces recruitment of SRC-1
- activation of estrogen receptor ERα (ERα-LBD): not activated
- activation of retinoic acid receptor (RARα): not activated
- level of activation of gene expression in comparison to 100 nM 1,25(OH)2D3 (VDR [8]): 30%

Molecule: C=C1/C(=C\C=C2/CCC[C@]3(C)[C@@H]([C@H](C)CC(=O)OC)CC[C@@H]23)C[C@@H](O)C[C@@H]1O [CTA-ME, Methyl (R)-3-((1R,3aS,7aR,E)-4-((Z)-2-((3S,5R)-3,5-dihydroxy-2-methylenecyclohexylidene)ethylidene)-7a-methyloctahydro-1H-inden-1-yl)butanoate]
- IC50 (VDR [2]): 8.16 µM
- antirachitic activity [6]: antirachitic activity
- LD50 (Cell-titer Glo viability) (HEK293 cells): 13.9 µM
- level of activation of gene expression in comparison to 100 nM 1,25(OH)2D3 (VDR [8]): 30%

B1: coactivator MED1 NR2 peptide (peptide)
peptide: NHPMLMNLLKDN
- binding result [9]: binds
